The text below walks through data of ChEMBL document CHEMBL1914304 (J Med Chem, 2011).

One data set addresses T1, Kv4.3 (Homo sapiens, UniProt Q9UK17).
T1 sequence (Q9UK17 whole entry): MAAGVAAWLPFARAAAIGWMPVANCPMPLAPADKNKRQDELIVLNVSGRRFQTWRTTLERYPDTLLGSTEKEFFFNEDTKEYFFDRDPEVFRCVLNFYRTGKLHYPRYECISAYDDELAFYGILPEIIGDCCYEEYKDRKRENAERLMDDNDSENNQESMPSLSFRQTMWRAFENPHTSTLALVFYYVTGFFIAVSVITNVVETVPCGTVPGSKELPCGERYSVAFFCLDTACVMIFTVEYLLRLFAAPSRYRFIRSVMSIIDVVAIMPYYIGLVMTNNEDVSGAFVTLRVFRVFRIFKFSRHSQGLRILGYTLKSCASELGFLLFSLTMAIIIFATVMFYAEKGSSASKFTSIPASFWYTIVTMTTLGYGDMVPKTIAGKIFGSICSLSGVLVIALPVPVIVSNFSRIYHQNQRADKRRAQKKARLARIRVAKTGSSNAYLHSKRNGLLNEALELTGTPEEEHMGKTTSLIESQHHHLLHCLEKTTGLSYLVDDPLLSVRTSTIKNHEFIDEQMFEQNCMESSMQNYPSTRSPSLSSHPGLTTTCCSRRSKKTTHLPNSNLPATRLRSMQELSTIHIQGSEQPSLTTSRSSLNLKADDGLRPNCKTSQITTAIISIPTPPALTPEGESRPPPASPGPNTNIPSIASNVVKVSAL
As to the kind of experiment: Inhibition of Kv4.3 at 10 uM after 5 mins by patch clamp assay. The procedure, abridged:
(§1)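 Cardiac ion channel panel run by a contract lab on an automated parallel patch-clamp system at room temperature. Each of 12 cardiac channels was tested with 10 µM compound for 5 min exposure, in two cells per channel (n ≥ 2). Values are reported as mean % inhibition.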
A general note: The patch-clamp technique gives a direct electrical read-out from membranes.

Data set [1] concerns the target T2, Potassium/sodium hyperpolarization-activated cyclic nucleotide-gated channel 2 (Homo sapiens) (UniProt Q9UL51).
T2 sequence (whole entry): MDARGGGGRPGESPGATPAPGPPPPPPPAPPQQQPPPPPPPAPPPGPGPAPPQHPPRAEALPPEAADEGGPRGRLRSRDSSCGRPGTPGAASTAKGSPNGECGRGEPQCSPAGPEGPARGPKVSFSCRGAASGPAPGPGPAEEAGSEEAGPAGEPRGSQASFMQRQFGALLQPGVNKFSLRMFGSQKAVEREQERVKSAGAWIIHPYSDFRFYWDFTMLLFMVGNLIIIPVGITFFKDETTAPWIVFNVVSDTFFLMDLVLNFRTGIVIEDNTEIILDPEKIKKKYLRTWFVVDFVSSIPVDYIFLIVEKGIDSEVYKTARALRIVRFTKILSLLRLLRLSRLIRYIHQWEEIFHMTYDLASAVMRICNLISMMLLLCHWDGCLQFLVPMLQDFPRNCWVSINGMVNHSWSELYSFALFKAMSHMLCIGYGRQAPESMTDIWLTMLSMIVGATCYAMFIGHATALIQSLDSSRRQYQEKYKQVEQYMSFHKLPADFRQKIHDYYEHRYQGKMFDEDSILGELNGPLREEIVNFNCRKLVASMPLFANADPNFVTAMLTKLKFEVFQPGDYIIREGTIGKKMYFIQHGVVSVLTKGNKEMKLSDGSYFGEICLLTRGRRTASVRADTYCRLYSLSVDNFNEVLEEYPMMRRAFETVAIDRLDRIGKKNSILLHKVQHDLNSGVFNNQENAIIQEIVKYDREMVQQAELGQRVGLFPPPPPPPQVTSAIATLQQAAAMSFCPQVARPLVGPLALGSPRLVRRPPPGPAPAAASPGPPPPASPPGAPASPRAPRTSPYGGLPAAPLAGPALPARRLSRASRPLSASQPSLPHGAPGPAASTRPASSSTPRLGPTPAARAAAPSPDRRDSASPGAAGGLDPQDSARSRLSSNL
As to the kind of experiment: Inhibition of HCN2 at 10 uM after 5 mins by patch clamp assay. The procedure, abridged:
as §1

Data set [2] has as its target Voltage-dependent T-type calcium channel subunit alpha-1H (Homo sapiens) (UniProt O95180). The data set is described as follows: Inhibition of Cav3.2 at 10 uM after 5 mins by patch clamp assay. The procedure, abridged: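 Fixed-concentration screen across a panel of 12 cloned cardiac ion channels. The compound was tested at 10 µM for 5 min exposure at room temperature by automated parallel patch clamp, in two cells (n ≥ 2) per channel. Values are mean percent inhibition of channel current.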

Data set [3] has as its target Potassium voltage-gated channel subfamily A member 5 (Homo sapiens) (UniProt P22460). As to the kind of experiment: Inhibition of Kv1.5 at 10 uM after 5 mins by patch clamp assay. The procedure, abridged: as §1

Sequence of Voltage-dependent T-type calcium channel subunit alpha-1H (Homo sapiens) (O95180 whole entry): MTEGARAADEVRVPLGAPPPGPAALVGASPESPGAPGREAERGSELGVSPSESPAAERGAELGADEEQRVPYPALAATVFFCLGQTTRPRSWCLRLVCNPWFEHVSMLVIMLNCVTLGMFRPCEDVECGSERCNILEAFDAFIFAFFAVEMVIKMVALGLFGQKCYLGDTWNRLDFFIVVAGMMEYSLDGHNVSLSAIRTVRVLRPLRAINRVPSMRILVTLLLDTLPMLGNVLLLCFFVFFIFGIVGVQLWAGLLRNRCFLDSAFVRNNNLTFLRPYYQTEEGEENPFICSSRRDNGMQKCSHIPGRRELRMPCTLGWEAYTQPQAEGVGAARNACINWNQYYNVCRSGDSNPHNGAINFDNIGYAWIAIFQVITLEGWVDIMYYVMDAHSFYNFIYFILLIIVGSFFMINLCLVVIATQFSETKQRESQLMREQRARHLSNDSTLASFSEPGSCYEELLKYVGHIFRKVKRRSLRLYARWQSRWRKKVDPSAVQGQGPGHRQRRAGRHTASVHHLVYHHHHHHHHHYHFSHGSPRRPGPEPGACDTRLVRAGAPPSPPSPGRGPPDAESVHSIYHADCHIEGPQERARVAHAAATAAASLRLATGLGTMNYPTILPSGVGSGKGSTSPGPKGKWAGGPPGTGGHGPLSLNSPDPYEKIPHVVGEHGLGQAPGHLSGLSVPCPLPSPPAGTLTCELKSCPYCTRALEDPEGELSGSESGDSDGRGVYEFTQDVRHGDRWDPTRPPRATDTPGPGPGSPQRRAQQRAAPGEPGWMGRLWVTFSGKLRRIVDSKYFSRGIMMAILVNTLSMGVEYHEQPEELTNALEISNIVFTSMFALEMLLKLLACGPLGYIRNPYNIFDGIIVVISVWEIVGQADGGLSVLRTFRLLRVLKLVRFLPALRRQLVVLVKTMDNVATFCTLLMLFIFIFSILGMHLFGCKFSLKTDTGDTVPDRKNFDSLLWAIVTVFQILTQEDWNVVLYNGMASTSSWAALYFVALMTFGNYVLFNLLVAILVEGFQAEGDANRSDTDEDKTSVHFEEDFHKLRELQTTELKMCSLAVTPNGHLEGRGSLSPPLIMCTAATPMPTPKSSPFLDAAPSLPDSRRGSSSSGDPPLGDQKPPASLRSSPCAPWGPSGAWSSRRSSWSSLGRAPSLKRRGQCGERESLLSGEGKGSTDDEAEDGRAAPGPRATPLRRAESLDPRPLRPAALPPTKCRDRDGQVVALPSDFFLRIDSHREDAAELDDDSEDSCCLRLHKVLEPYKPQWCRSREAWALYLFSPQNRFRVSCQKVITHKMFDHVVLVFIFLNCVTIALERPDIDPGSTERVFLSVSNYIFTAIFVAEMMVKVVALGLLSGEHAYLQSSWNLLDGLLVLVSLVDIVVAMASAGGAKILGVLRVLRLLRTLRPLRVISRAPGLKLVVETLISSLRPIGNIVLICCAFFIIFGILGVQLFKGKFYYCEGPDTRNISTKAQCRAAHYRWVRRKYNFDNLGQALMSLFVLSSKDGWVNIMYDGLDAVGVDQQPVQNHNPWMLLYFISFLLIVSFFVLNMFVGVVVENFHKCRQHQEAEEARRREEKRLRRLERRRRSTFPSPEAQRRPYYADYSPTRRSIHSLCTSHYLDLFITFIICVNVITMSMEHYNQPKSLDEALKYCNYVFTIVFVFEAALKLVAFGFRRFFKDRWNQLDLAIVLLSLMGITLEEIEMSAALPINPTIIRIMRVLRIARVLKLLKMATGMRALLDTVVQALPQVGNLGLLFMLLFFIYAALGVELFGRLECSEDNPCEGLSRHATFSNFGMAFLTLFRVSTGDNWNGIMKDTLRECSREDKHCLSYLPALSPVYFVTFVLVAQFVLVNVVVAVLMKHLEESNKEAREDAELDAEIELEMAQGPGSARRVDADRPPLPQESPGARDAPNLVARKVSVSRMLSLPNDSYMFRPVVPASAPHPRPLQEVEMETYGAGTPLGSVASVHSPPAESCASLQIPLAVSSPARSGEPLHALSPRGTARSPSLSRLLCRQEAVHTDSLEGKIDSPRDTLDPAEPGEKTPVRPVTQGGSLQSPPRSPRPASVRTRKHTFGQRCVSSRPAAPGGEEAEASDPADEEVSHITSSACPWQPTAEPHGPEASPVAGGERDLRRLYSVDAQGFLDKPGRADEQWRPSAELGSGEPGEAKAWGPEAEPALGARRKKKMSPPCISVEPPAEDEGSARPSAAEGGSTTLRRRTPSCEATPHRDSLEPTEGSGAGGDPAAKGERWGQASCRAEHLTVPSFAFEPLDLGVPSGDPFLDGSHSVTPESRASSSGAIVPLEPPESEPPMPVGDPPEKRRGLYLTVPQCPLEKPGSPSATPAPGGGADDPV
Sequence of Potassium voltage-gated channel subfamily A member 5 (Homo sapiens) (P22460 whole entry): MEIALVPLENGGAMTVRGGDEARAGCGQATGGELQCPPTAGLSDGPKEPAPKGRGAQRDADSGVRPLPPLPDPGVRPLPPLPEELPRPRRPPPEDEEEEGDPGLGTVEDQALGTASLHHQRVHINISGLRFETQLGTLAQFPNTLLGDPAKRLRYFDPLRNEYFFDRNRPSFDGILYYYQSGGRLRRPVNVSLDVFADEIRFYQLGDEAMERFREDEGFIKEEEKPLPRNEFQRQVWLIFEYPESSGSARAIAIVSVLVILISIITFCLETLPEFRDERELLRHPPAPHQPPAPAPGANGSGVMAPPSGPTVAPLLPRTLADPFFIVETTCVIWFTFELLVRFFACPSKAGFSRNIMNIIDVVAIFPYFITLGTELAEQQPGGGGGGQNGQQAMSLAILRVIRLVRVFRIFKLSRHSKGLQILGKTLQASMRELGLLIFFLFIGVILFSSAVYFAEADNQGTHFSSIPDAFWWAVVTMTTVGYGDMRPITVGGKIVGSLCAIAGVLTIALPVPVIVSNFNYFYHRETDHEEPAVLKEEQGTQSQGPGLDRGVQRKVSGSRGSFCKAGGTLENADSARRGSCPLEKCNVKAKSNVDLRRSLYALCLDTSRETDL

For orientation: inhibition means the change of the read-out against control, counted positive when it falls. Regarding `CCCNCC(O)COc1ccccc1C(=O)CCc1ccccc1` (racemic) [PROPAFENONE], the inhibition at 5 min, 10 µM at Kv4.3 was 44.1%. The inhibition is 47.8% in data set [1], 60.2% in data set [2] and 65.4% in data set [3].
